CSC inhib = blocks cancer stem cells. cancer stem cell-like cells viability, luminescence. inhibition, % at 7.5 µM. 1.1% of 300,000 active. AID 2717; in the data active = inhibition above about 75%; inconclusive = no clear call, values can overlap the other calls; tested in HMLE shEcad cells
ANO1 block = blocks the mouse calcium-activated chloride channel TMEM16A. 1.2% of 310,000 active. normalized B-score (activity score, 25-100; higher = stronger inhibition) at 10 µM. Q8BHY3. HEK293 TMEM16A/YFP iodide influx fluorescence, ionomycin;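 active = ratio plate-corrected score three or more library SD toward inhibition, starting fluorescence score within five deviations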;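 note: score derived from kinetic fluorescence span divided by baseline fluorescence per well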
Beta apoptosis = blocks beta cell apoptosis. INS-1E cytokine-induced death, ATP luminescence, 48 h; percent of positive-control rescue, neutral wells zero. protection from apoptosis, % (concentration not given with the values). 0.8% of 300,000 active;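 active = Every replicate reaches about 75%, or at least half do and their mean reaches it too, limit read from the data; inconclusive = At least half of replicates reach the limit but their mean does not; inactive = Under half of replicates reach the limit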;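 note: 0% = cytokine-treated negative control wells and 100% = positive control rescue; higher means more ATP so stronger rescue from cytokine killing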
MC4R antag cAMP = blocks human MC4R cAMP signaling. P32245. MC4R-expressing cells, MTII-stimulated cAMP, LANCE TR-FRET. inhibition, % at 6.5 µM. 0.48% of 360,000 active;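 active = inhibition above its plate's cutoff, the mean of tested wells on that plate plus 3 SD, cut at about 29% in these data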;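 note: 0% = Melanotan II alone and 100% = Melanotan II plus saturating MCL0020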
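Assay system: human MC4R-expressing U2OS cells; reagent: Melanotan II stimulation of cells; dosing: 6.5 µM single dose; timing: compound 30 min, challenge 1 h, detection 1 h; signal: TR-FRET cAMP assay; replicates: one well per compound, no replicates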
MC4R barr agon = activates human MC4R beta-arrestin recruitment | 0.98% of 360,000 active | P32245 | activation, % at 8.9 µM | U2OS MC4R beta-arrestin complementation, luminescence; percent of melanotan II response, DMSO zero;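 active = activation above a per-plate cutoff, the mean activation of sample wells on that plate plus 3 SD, cut at about 8% in these data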
TMEM16A act = activators or potentiators of mouse TMEM16A chloride channel | Q8BHY3 | HEK293 TMEM16A/YFP-H148Q/I152L, iodide quench fluorescence; stronger effect = lower value | B-score at 10 µM | 0.3% of 340,000 active;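 active = fluorescence-ratio B-score plate-corrected deviation score at least 3 library SD below zero, with starting fluorescence score within 5 deviations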;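 note: channel opened by trigger with iodide after compound preincubation; score built on the fluorescence ratio of max minus min over baseline; more negative score means more quench and so TMEM16A activation or potentiation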
Numbers without * were called inactive; i = inactive; ? = inconclusive; . = no result shown. Shown are actives, neighbours in structure and some others; about 3.8% of the full set was active somewhere.

SMILES | CSC inhib | ANO1 block | Beta apoptosis | MC4R antag cAMP | MC4R barr agon | TMEM16A act
CCCCC(=O)NC(c1ccc(Cl)cc1)c1ccc2cccnc2c1O (stereo unspecified) | 153* | i | 97* | 3 | -3 | i
CCc1nc2ccc(C(=O)NCCCN(C)C)cn2c1N(C)Cc1ccc(OC)cc1 | . | . | . | -2 | -3 | .
Clc1ccc(Cl)c(OCCCCN2CCNCC2)c1 | 96* | i | 3 | -7 | 0 | i
COc1ccc(NC(=O)CSc2nc(N)cc(=O)[nH]2)cc1S(=O)(=O)N1CCCCC1 | . | . | . | 3 | -1 | i
COc1cccc(C(=O)Nc2nnc(-c3ccc(OC)cc3OC)s2)c1 | 2 | i | -3 | 10 | 1 | i
COc1ccc(-c2csc(NC(=S)NC(=O)c3ccco3)n2)cc1Br | 72 | i | 13 | 5 | -2 | i
COc1ccc(C2CC(c3cccs3)=NN2C(=O)CSc2nc3c(cnn3-c3ccccc3)c(=O)[nH]2)cc1 (stereo unspecified) | 70 | i | 3 | 18 | 0 | i
O=C1NC(Cc2ccc(O)cc2)c2nc3ccc(F)cc3c(=O)n2-c2cc(Cl)ccc21 (stereo unspecified) | . | . | . | 22 | 0 | .
Cc1ccc(N2C(=O)C3CC(c4ccccc4)=C4C5C=CC(C6C(=O)N(c7ccc(C)cc7)C(=O)C56)C4C3C2=O)cc1 (stereo unspecified) | -8 | i | 5 | 13 | 8.6* | i
CCOC(=O)c1c(NC(=S)N2CCCCC2)sc2c1CCN(C(=O)OCC)C2 | 93* | i | 24 | 12 | -2 | i
Cc1ccc2cc3cc(C(=O)N(CC(=O)NC4CCCC4)c4cccc(C)c4C)sc3nc2c1 | 21 | i | 42 | 34* | 1 | i
COc1cccc(N2CCN(c3ncnc4c3[nH]c3ccccc34)CC2C)c1 (stereo unspecified) | 8 | 100* | 58 | . | . | .
CCCCCCSc1ccc(-c2nc3cnccn3c2NCCCC)cc1 | 105* | . | -3 | 3 | 1 | i
O=C1Nc2ccccc2C12OCC(COc1ccc(Cl)cc1)O2 (stereo unspecified) | 10 | i | -4 | 1 | 2 | i
C=CCNC(=O)CN1c2cccc3cccc(c23)S1(=O)=O | . | i | . | 10 | -1 | -6.6*
O=C(O)c1cccc(N/N=C(\N=Nc2ccccc2)c2ccccc2)c1 | 88* | i | -1 | 1 | -1 | i
Cc1ccc(C(=O)Nc2nc(-c3ccccn3)cs2)s1 | 43 | . | 95* | 1 | -3 | i
Cc1cccc(C(=O)O/N=C/c2c(N3CCOCC3)n(C)c3ccccc23)c1 | 6 | i | 97* | . | . | .
CC(=O)SC1CC(=O)C=C2CCC3C4CCC(=O)OC4(C)CCC3C21C (stereo unspecified) | . | . | . | 0 | -2 | i
Cc1ccc(S(=O)(=O)NC(=O)c2ccc(-c3ccc(-c4ccccc4)cc3)o2)c(C)c1 | 82* | 100* | 1 | . | . | .
O=C(Nc1c(F)c(F)c(F)c(F)c1F)c1ccc(Br)o1 | . | . | . | 3 | 0 | .
N=C(N)SCc1nc2ccccc2c(=O)n1-c1ccccc1Cl | 93* | i | 18 | -1 | -2 | i
COc1ccc(C(=O)Nc2ccc3cn[nH]c3c2)c(OC)c1 | -8 | i | -4 | -3 | 3 | i
CCN(CCCNC(=O)CCc1nc(-c2ccc(OC)cc2)no1)c1cccc(C)c1 | 0 | 100* | -11 | 2 | 0 | i
CCCCN(C)C(=O)CCCc1c[nH]c2ccccc12 | 3 | i | -10 | 3 | -1 | i
SMILES | CSC inhib | ANO1 block | Beta apoptosis | MC4R antag cAMP | MC4R barr agon | TMEM16A act
NC(COCc1ccccc1)c1csc(Nc2nncc3ccccc23)n1 (stereo unspecified) | . | . | . | 0 | 6 | .
COc1ccccc1C(=O)Nc1ccc(Cc2ccncc2)cc1 | -6 | i | 7 | 16 | -2 | i
Cc1ccccc1NC(=O)C1C2/C=C\CCCCC21 (stereo unspecified) | 8 | i | 5 | 7 | 8.8* | i
COc1ccc(-n2c(C)ccc2-c2ccccc2)cn1 | 15 | i | -12 | 0 | -1 | -4.8*
CC(C)c1ccccc1-n1c(SCc2cc(=O)oc3ccc4ccccc4c23)nnc1-c1cccnc1 | 76* | i | 10 | 9 | -3 | i
Cc1cc(C)cc(NC(=S)N2CCC(c3nc4ccccc4s3)CC2)c1 | . | i | . | -4 | 8.5* | i
CN(CC(=O)Nc1ccccc1Cl)CC(=O)c1c(N)n(Cc2ccccc2)c(=O)n(C)c1=O | . | . | 8 | 7 | 1 | i
O=C1c2cc(O)cc(O)c2C(=O)c2c1cc(O)c([C@@H](CO)CCO)c2O | -7 | i | 7 | -56 | -2 | i
O=C(c1ccccc1)c1ccc(-n2ccnc2)c([N+](=O)[O-])c1 | -20 | i | -2 | -1 | -1 | i
CN(C)c1cc(N/N=C\c2ccccc2)nc(N(C)C)n1 | 18 | i | 7 | 13 | 8.5* | i
CCn1c(=N)n(CC(=O)c2ccc(Br)s2)c2ccccc21 | 11 | i | -3 | 0 | 1 | i
CCN(CC)S(=O)(=O)c1ccc(NC(=O)c2ccc(OCC3CCCO3)cc2)cc1 (stereo unspecified) | 1 | . | 11 | 4 | -2 | i
Cc1ccc(S(=O)(=O)C(C#N)c2nc3ccccc3nc2N2CCN(C)CC2)cc1 (stereo unspecified) | -12 | i | -10 | 1 | -2 | i
CC(C)Oc1ccc2c(c1)OC(c1ccccc1)(C(F)(F)F)NC2=O (stereo unspecified) | 2 | i | -2 | 3 | 8.5* | i
CCOC(=O)N(C)C[C@H]1OCc2cnnn2CCCC(=O)N([C@@H](C)CO)C[C@H]1C | . | . | . | 10 | 0 | .
Fc1cccc(CCN2CCNC[C@@H]2Cc2ccccc2)c1 | -7 | i | 6 | 12 | 4 | i
COc1ccc(NS(=O)(=O)c2ccc(Cl)c(NC(=O)c3ccccc3F)c2)cc1 | 22 | . | 5 | -1 | 1 | i
CN(C(=O)c1cccc(COc2ccc(Cl)cc2Cl)c1)c1ccccc1 | 14 | 25* | -8 | 3 | -1 | i
Cc1cc(Cl)ccc1OC(C)C(=O)Nc1ccc(C(=O)Nc2ccccc2C(=O)O)cc1 (stereo unspecified) | -4 | 100* | 4 | 7 | 1 | i
CCOCc1c(C(=O)NCC(c2ccco2)N2CCCC2)oc2ccccc12 (stereo unspecified) | -29 | . | -1 | -2 | 0 | i
Cc1cc(C)cc(C(=O)NC(CC(N)=O)c2ccc(N3CCN(C)CC3)c([N+](=O)[O-])c2)c1 (stereo unspecified) | -7 | i | 2 | 5 | -2 | i
C=C(C(=O)c1ccccc1)C(CC(=O)c1ccccc1)c1ccccc1 (stereo unspecified) | ? | 100* | -27 | 8 | -1 | i
Cc1ccc(C(=O)NC(=S)/C=C2\N(C)c3ccccc3C2(C)C)cc1 | 11 | i | 94* | -6 | 4 | i
CN(C)C(CNC(=O)c1ccc(S(=O)(=O)Nc2ccccc2F)cc1)c1ccco1 (stereo unspecified) | . | . | 2 | -6 | -1 | i
